Measured values: ChEMBL document CHEMBL4177764 (J Med Chem, 2018)
Activity calls are given as the source filed them. The calls are words filed in the database; no cut-off is given here.

Tests used:
[1] = target: Ribosomal protein S6 kinase alpha-1 (Homo sapiens) (UniProt Q15418); test: Induction of RPS6KA1 degradation in human KARPAS299 cells at 0.01 to 1 uM after 16 hrs by immunoblot method; type: cell-based
[2] = target: T1, Aurora kinase A (Homo sapiens) (UniProt O14965); test: Induction of aurora A degradation in human Kelly cells at 100 nM after 16 hrs in presence of proteasome inhibitor carfilzomib by immunoblot method; type: cell-based
T1 sequence (whole entry): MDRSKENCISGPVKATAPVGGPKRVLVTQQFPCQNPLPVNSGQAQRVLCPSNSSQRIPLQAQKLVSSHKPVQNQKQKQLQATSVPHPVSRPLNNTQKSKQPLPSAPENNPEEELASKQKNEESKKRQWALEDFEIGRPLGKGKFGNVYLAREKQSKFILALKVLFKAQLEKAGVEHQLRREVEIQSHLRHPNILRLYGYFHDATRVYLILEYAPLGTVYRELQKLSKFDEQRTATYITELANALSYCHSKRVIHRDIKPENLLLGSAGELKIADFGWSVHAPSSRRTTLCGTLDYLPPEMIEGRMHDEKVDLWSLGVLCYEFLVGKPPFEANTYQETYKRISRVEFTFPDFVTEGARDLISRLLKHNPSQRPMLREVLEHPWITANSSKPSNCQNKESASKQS
Summary of the method: (§1)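 Cells were pre-treated for 2 h with DMSO, carfilzomib, MLN4924 or pomalidomide, then treated with compound for 16 h, with immunoblot read-out. CHLA20 cells also received 125 nM tariquidar throughout.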

[3] = target: T2, ALK tyrosine kinase receptor (Homo sapiens, UniProt Q9UM73); test: Induction of ALK degradation in human Kelly cells at 100 nM after 16 hrs in presence of pomalidomide by immunoblot method; type: cell-based
Summary of the method: (§2)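 Kelly cells were pre-treated for 2 h with DMSO, carfilzomib, MLN4924, pomalidomide, TAE684 or LDK378. Degrader treatment followed for 16 h, and ALK was read by immunoblot.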
Target sequence in this assay (Q9UM73 19-1620 limits assumed): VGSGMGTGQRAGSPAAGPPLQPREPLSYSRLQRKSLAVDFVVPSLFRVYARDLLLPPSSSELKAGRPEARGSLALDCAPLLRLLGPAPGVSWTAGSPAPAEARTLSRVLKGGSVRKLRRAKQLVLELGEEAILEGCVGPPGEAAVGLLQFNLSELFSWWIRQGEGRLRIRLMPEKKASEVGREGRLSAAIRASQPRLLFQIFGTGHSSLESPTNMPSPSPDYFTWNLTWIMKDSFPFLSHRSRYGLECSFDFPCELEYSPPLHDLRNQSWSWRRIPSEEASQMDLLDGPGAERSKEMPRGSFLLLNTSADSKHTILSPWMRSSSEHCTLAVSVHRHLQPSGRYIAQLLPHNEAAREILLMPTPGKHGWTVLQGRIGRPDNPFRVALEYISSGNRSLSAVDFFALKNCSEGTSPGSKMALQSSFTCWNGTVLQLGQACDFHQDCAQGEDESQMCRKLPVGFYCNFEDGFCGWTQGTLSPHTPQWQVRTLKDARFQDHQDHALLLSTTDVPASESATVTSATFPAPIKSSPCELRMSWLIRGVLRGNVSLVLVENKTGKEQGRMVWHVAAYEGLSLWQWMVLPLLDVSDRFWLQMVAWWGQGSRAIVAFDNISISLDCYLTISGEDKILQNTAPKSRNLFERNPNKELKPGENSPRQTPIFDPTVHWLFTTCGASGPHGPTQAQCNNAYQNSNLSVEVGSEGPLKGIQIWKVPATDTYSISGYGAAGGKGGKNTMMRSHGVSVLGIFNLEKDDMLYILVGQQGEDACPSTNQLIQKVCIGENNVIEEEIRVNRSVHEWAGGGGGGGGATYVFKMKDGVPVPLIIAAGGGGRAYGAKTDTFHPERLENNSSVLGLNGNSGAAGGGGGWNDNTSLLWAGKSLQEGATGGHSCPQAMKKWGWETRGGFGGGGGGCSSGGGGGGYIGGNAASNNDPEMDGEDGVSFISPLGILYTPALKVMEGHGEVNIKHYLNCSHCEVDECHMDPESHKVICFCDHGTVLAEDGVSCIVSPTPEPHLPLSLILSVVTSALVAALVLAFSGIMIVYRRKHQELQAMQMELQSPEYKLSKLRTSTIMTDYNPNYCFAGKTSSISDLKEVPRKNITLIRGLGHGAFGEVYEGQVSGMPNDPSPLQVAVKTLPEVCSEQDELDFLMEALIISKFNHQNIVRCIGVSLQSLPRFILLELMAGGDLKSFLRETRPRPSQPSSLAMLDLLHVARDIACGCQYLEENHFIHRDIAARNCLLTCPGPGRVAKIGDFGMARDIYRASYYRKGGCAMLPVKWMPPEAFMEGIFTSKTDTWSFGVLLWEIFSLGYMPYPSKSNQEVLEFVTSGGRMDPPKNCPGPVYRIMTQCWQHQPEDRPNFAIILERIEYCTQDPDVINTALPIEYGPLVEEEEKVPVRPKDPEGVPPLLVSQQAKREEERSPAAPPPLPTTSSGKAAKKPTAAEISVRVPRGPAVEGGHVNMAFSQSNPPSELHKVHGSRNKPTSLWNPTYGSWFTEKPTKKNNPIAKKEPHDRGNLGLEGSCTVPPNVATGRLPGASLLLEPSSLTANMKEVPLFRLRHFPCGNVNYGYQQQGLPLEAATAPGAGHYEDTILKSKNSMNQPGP

Homo sapiens [4] = species: Homo sapiens; test: Antiproliferative activity against human CHLA20 cells after 72 hrs by CellTiter-Glo luminescent cell viability assay; type: functional, cell-based
[5] = target: T2, ALK tyrosine kinase receptor; test: Induction of ALK degradation in human NCI-H3122 cells at 250 nM after 16 hrs in presence of […] inhibitor MLN4924 by immunoblot method; type: cell-based
Target sequence in this assay (Q9UM73 19-1620 limits assumed): as above

SH-SY5Y [6] = test: Antiproliferative activity against human SH-SY5Y cells after 72 hrs in presence of ABCB1 inhibitor tariquidar by CellTiter-Glo luminescent cell viability assay; type: functional, cell-based
[7] = target: T2, ALK tyrosine kinase receptor; test: Induction of ALK degradation in human NCI-H3122 cells at 250 nM after 16 hrs in presence of ALK inhibitor LDK378 by immunoblot method; type: cell-based
Target sequence in this assay (Q9UM73 19-1620 limits assumed): as above

SH-SY5Y [8] = test: Antiproliferative activity against human SH-SY5Y cells after 72 hrs by CellTiter-Glo luminescent cell viability assay; type: functional, cell-based
[9] = target: T2, ALK tyrosine kinase receptor; test: Induction of ALK degradation in human Kelly cells at 100 nM after 16 hrs in presence of ALK inhibitor LDK378 by immunoblot method; type: cell-based; summary of the method: as §2
Target sequence in this assay (Q9UM73 19-1620 limits assumed): as above

[10] = target: Tyrosine-protein kinase Fer (Homo sapiens) (UniProt P16591); test: Induction of FER degradation in human KARPAS299 cells at 0.01 to 1 uM after 16 hrs by immunoblot method; type: cell-based
Chain of Tyrosine-protein kinase Fer (Homo sapiens) (P16591 whole entry, looked up): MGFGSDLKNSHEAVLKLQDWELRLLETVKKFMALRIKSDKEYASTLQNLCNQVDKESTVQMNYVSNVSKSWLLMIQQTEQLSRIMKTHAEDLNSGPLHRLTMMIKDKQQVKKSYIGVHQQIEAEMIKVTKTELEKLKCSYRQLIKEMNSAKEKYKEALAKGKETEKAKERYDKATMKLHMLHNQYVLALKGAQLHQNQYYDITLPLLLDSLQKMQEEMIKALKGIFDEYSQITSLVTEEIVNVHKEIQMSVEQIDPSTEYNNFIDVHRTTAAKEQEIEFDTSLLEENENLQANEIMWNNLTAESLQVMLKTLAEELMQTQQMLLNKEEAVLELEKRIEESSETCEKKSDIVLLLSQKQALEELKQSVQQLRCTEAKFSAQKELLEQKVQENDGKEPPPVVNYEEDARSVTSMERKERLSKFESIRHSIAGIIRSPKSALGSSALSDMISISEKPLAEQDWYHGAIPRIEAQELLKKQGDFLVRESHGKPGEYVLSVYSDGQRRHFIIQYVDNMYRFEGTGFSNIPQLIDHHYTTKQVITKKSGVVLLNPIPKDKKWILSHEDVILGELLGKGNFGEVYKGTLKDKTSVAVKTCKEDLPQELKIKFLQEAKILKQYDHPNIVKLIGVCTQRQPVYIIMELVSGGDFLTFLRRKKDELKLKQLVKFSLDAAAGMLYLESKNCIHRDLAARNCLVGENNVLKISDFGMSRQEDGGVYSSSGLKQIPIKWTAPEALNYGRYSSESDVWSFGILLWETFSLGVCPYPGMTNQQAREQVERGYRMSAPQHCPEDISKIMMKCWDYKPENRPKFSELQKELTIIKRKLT

[11] = target: T2, ALK tyrosine kinase receptor; test: Induction of ALK degradation in human KARPAS299 cells after 16 hrs by immunoblot method; type: cell-based
Summary of the method: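 H3122 and Karpas 299 cells were given a dose titration for 16 h. ALK and Aurora A were then read by immunoblot. DC50 was calculated from the titrations, two independent experiments.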
Target sequence in this assay (Q9UM73 whole entry): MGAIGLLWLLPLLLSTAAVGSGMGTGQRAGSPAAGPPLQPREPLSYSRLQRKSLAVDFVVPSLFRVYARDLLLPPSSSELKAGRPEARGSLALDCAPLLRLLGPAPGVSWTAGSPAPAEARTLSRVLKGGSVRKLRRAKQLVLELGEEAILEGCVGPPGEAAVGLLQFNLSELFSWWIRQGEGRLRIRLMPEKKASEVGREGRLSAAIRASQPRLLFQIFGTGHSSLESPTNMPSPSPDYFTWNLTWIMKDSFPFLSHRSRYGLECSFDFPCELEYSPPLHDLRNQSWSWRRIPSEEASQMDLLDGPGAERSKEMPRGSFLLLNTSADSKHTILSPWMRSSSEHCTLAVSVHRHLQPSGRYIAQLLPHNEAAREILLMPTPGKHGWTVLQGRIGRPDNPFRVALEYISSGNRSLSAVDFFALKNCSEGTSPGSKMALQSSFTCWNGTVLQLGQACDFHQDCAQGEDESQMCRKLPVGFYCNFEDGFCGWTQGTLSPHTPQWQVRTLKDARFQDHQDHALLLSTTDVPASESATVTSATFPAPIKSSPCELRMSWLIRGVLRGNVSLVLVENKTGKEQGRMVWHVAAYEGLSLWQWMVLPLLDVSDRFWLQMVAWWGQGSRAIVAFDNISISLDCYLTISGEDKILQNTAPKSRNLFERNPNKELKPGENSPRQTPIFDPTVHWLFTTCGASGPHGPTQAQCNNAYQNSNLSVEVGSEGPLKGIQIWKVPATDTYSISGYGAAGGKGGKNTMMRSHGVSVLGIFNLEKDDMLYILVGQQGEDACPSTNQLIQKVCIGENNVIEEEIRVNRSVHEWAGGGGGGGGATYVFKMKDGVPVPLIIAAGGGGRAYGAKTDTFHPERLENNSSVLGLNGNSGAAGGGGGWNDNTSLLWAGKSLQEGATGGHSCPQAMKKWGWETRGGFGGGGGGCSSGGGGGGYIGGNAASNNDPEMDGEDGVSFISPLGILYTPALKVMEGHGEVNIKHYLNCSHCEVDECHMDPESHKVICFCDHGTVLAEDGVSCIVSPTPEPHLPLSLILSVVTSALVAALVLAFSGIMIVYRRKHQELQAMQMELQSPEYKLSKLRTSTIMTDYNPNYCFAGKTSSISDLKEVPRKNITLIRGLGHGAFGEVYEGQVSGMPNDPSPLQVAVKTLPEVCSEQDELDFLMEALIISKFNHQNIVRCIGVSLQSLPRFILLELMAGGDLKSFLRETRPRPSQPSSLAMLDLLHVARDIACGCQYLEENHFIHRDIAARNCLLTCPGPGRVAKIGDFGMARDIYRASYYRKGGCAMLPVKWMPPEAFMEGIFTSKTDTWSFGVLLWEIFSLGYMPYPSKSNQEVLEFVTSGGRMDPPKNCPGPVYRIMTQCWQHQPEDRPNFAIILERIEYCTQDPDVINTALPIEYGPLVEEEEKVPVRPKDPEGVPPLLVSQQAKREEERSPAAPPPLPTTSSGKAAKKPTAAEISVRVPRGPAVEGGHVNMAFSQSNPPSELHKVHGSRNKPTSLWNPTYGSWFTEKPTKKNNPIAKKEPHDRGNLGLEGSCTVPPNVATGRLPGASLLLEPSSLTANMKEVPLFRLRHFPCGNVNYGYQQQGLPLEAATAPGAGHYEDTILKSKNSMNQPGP

[12] = target: T1, Aurora kinase A (Homo sapiens); test: Induction of aurora A degradation in human KARPAS299 cells at 250 nM after 16 hrs in presence of proteasome inhibitor carfilzomib by immunoblot method; type: cell-based
[13] = target: T1, Aurora kinase A (Homo sapiens); test: Induction of aurora A degradation in human Kelly cells at 100 nM after 16 hrs in presence of pomalidomide by immunoblot method; type: cell-based; summary of the method: as §1
[14] = target: Tyrosine-protein kinase Fer (Homo sapiens) (UniProt P16591); test: Induction of FER degradation in human NCI-H3122 cells at 250 nM measured over 2 to 16 hrs by immunoblot method; type: cell-based
[15] = target: T2, ALK tyrosine kinase receptor; test: Induction of ALK degradation in human NCI-H3122 cells at 250 nM after 16 hrs in presence of ALK inhibitor TAE684 by immunoblot method; type: cell-based
Target sequence in this assay (Q9UM73 19-1620 limits assumed): as the sequence (Q9UM73 19-1620 limits assumed) above

[16] = target: T2, ALK tyrosine kinase receptor; test: Induction of ALK degradation in human Kelly cells at 100 nM after 16 hrs in presence of ALK inhibitor TAE684 by immunoblot method; type: cell-based; summary of the method: as §2
Target sequence in this assay (Q9UM73 19-1620 limits assumed): as above

[17] = target: Tyrosine-protein kinase Fer (Homo sapiens) (UniProt P16591); test: Induction of FER degradation in human Kelly cells at 10 to 160 nM after 16 hrs by immunoblot method; type: cell-based
[18] = target: T2, ALK tyrosine kinase receptor; test: Induction of ALK degradation in human NCI-H3122 cells at 250 nM after 16 hrs in presence of pomalidomide by immunoblot method; type: cell-based
[19] = target: T1, Aurora kinase A (Homo sapiens); test: Induction of aurora A degradation in human Kelly cells at 100 nM measured over 2 to 16 hrs by immunoblot method; type: cell-based
Summary of the method: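 Kelly cells were given 100 nM compound for varying times, and lysates were immunoblotted for Aurora A.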

[20] = target: T1, Aurora kinase A (Homo sapiens); test: Induction of aurora A degradation in human Kelly cells at 100 nM after 16 hrs in presence of […] inhibitor MLN4924 by immunoblot method; type: cell-based; summary of the method: as §1
[21] = target: Focal adhesion kinase 1 (Homo sapiens) (UniProt Q05397); test: Induction of PTK2 degradation in human Kelly cells at 100 nM measured over 2 to 16 hrs by immunoblot method; type: cell-based
[22] = target: Tyrosine-protein kinase Fer (Homo sapiens) (UniProt P16591); test: Induction of FER degradation in human Kelly cells at 100 nM measured over 2 to 16 hrs by immunoblot method; type: cell-based
[23] = target: T2, ALK tyrosine kinase receptor; test: Induction of ALK degradation in human CHLA20 cells assessed as decrease in ALK phosphorylation at Y1507 at 50 to 250 nM after 16 hrs in presence of ABCB1 inhibitor tariquidar by immunoblot method; type: cell-based
Summary of the method: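 CHLA20 neuroblastoma cells (ABCB1-high) were co-treated with 125 nM tariquidar throughout. They were dose-titrated for 16 hours and read by immunoblot.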

Homo sapiens [24] = species: Homo sapiens; test: Antiproliferative activity against human CHLA20 cells after 72 hrs in presence of ABCB1 shRNA by CellTiter-Glo luminescent cell viability assay; type: functional, cell-based
KARPAS-299 = test: Antiproliferative activity against human KARPAS299 cells after 72 hrs by CellTiter-Glo luminescent cell viability assay; type: functional, cell-based
[25] = target: T2, ALK tyrosine kinase receptor; test: Induction of ALK degradation in human CHLA20 cells at 100 nM after 16 hrs in presence of ALK inhibitor TAE684 and ABCB1 inhibitor tariquidar by immunoblot method; type: cell-based
Summary of the method: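 CHLA20 cells were kept with 125 nM tariquidar and pre-treated for 2 h with DMSO, carfilzomib, MLN4924, pomalidomide, TAE684 or LDK378. A 16 h degrader treatment followed, with immunoblot readout of ALK.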

[26] = target: T2, ALK tyrosine kinase receptor; test: Induction of ALK degradation in human NCI-H3122 cells at 250 nM after 4 hrs by immunoblot method; type: cell-based
[27] = target: T1, Aurora kinase A (Homo sapiens); test: Induction of aurora A degradation in human CHLA20 cells at 100 nM after 16 hrs in presence of pomalidomide and ABCB1 inhibitor tariquidar by immunoblot method; type: cell-based; summary of the method: as §1
[28] = target: T1, Aurora kinase A (Homo sapiens); test: Induction of aurora A degradation in human NCI-H3122 cells at 250 nM measured over 2 to 16 hrs by immunoblot method; type: cell-based
[29] = target: T1, Aurora kinase A (Homo sapiens); test: Induction of aurora A degradation in human NCI-H3122 cells at 250 nM after 16 hrs in presence of proteasome inhibitor carfilzomib by immunoblot method; type: cell-based

Chain of Ribosomal protein S6 kinase alpha-1 (Homo sapiens) (Q15418 whole entry): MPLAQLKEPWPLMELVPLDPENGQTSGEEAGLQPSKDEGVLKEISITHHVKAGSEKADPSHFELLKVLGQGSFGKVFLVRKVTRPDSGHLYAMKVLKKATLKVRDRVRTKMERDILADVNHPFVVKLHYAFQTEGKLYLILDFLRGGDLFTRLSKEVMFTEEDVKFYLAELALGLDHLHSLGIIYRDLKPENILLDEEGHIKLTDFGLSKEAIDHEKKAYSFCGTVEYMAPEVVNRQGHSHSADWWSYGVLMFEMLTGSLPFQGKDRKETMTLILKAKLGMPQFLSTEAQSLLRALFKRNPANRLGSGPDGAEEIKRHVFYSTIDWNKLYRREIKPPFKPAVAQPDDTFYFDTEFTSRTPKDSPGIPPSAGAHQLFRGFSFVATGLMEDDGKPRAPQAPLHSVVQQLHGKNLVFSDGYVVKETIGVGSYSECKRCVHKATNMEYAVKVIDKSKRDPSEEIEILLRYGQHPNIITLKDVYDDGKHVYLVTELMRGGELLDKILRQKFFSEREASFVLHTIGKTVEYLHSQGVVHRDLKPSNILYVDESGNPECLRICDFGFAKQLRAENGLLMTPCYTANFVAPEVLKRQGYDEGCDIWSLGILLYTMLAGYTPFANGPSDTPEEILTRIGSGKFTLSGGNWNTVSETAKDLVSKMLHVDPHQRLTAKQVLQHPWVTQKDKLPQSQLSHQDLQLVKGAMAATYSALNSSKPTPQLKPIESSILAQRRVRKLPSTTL

| Compound | Activity [1] | Activity [2] | Activity [3] | Activity (Homo sapiens [4]) | Activity [5] | Activity (SH-SY5Y [6]) | Activity [7] | Activity (SH-SY5Y [8]) | Activity [9] | Activity [10] | DC50 [11] [nM] | Activity [12] | Activity [13] | Activity [14] | Activity [15] | Activity [16] | Activity [17] | Activity [18] | Activity [19] | Activity [20] | also measured |
| --- | --- | --- | --- | --- | --- | --- | --- | --- | --- | --- | --- | --- | --- | --- | --- | --- | --- | --- | --- | --- | --- |
| Cc1cc(Nc2ncc(Cl)c(Nc3ccccc3S(=O)(=O)C(C)C)n2)c(OC(C)C)cc1C1CCN(CCOCCOCCNC(=O)CNc2cccc3c2C(=O)N(C2CCC(=O)NC2=O)C3=O)CC1 (stereo not given) | Active | inactive | inactive | inactive | inactive | Active | Active | inactive | inactive | Active | 40 | inactive | inactive | Active | inactive | inactive | Active | inactive | Active | inactive | Activity [21]: Active; Activity [22]: Active; Activity [23]: Active; Activity (Homo sapiens [24]): Active; Activity (KARPAS-299): Active; Activity [25]: inactive; Activity [26]: Active; Activity [27]: inactive; Activity [28]: Active; Activity [29]: inactive |
| COc1cc(N2CCN(CCOCCOCCNC(=O)CNc3cccc4c3C(=O)N(C3CCC(=O)NC3=O)C4=O)CC2)ccc1Nc1ncc(Cl)c(Nc2ccccc2S(=O)(=O)C(C)C)n1 (stereo not given) | Active | inactive | inactive | inactive | inactive | Active | Active | inactive | inactive | Active | 180 | inactive | inactive | Active | inactive | inactive | Active | inactive | Active | inactive | Activity [21]: Active; Activity [22]: Active; Activity [23]: Active; Activity (Homo sapiens [24]): Active; Activity (KARPAS-299): Active; Activity [25]: inactive; Activity [26]: Active; Activity [27]: inactive; Activity [28]: Active; Activity [29]: inactive |
